Measurements pooled from the literature.
Target: Dual specificity mitogen-activated protein kinase kinase 5 (MAP2K5, Homo sapiens, UniProt Q13163)
One construct used (Q13163 1-448): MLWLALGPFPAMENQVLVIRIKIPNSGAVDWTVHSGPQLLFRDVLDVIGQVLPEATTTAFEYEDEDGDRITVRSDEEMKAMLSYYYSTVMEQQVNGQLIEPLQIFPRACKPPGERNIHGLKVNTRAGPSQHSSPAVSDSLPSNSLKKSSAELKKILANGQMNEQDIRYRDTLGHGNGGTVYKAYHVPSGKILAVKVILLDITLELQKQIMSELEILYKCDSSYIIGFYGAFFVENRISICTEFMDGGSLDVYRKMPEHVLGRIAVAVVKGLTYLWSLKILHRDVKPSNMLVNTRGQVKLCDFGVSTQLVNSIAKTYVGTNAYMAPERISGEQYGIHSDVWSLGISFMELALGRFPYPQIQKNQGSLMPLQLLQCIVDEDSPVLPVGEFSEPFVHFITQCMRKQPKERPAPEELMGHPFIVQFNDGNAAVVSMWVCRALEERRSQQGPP

O=C(Nc1cnn(-c2csc(C(=O)NC3COC3)c2)c1)Nc1ccccc1Cl  remaining activity (enzyme activity, inhibitor; 5 µM): 98.2%
Nc1ncnc2occ(-c3ccc(NC(=O)Nc4cc(C(F)(F)F)ccc4F)cc3)c12  remaining signal (cell-free assay, inhibitor; 20 µM): 0.15%
Cc1ccc(C(=O)Nc2ccc(CN3CCN(C)CC3)c(C(F)(F)F)c2)cc1C#Cc1cnc2cccnn12  remaining activity (enzyme activity, inhibitor; 23.5 nM): 2.4%
CC(C)(C)c1nc2c(s1)c1nc(N)ncc1c1ccc(NS(=O)(=O)c3c(F)cccc3F)c(F)c12  remaining activity (enzyme activity, inhibitor, radiometric; 1 µM): 80%
Cc1sc(C(=O)NC2COC2)cc1-n1cc(NC(=O)Nc2c(F)cccc2Cl)cn1  remaining activity (enzyme activity, inhibitor; 10 µM): 96.8%
COc1cccc2c(NCc3ccccc3)nc(-n3c(N)nc4ccccc43)nc12  inhibition (target engagement in cells, inhibitor, chemoproteomics; 20 mM): 6.7%
CC1=C(C#N)C(c2ccc3c(c2)c(NC(=O)c2ccccc2C)nn3C)C(C#N)=C(C)N1  remaining binding (cell-free assay, competition with immobilised ligand; 1 µM): 79%
CC(C)(C)c1nc(-c2cccc(NS(=O)(=O)c3c(F)cccc3F)c2F)c(-c2ccnc(N)n2)s1  remaining activity (enzyme activity, inhibitor, radiometric; 1 µM): 90%
CCCCNc1ncc2c(-c3ccc(F)cc3)nn(C[C@H]3CC[C@H](N)CC3)c2n1  inhibition (target engagement in cells, inhibitor, chemoproteomics; 20 mM): 83%
CC(C)(O)c1cncc(-c2nc3ccc(F)cc3n2C2CC2)c1  remaining binding (cell-free assay, competition with immobilised ligand; 1 µM): 100%
